# Measured values from PMC8268672 (Bioorganic Chemistry, 2021).
# Where two headings read alike, the source gives them in different places.
# Key:
# [1] = system: Pseudomonas aeruginosa (MCCB 0035); test: MIC, broth microdilution; format: cell-based; conditions: read-out: Minimum inhibitory concentration (MIC), PA
# Method in brief: (§1)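 Broth microdilution per CLSI in Mueller-Hinton broth, using two-fold serial dilutions of test compound and reference drugs from 512 to 0.25. Bacterial broth cultures were grown 2-6 h to 0.5 McFarland turbidity, then diluted with sterile solution to the final inoculum. MIC is reported in µg/mL.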
# [2] = system: Madin Darby canine kidney (MDCK) cells; conditions: dog
# [3] = system: Cryptococcus neoformans (ATCC 9011); test: Agar disk diffusion, inhibition zone; format: cell-based; conditions: 100 µg/8 mm disc, triplicate, mean ± SD
# [4] = system: Punta Toro virus; test: CPE reduction assay in Vero cells; format: cell-based; conditions: read-out: Antiviral EC50, Punta Toro virus
# [5] = system: Para-influenza-3 virus; test: CPE reduction assay in Vero cells; format: cell-based, Parainfluenza-3 virus; conditions: Vero, read-out: Antiviral EC50, Para-influenza-3 virus
# [6] = system: Staphylococcus aureus (ATCC 29213); test: MIC, broth microdilution; format: cell-based; conditions: ATCC29213, read-out: Minimum inhibitory concentration (MIC), SA
# Method in brief: (§2)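 Antibacterial MICs by CLSI broth microdilution in Mueller-Hinton broth. Test compounds and standard drugs are serially diluted two-fold from 512 to 0.25. The bacterial broth culture is grown 2-6 h to a 0.5 McFarland turbidity, then adjusted with sterile solution to the final inoculum.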
# [7] = system: Lactobacillus casei (NCIM-2651); test: Agar disk diffusion, inhibition zone; format: cell-based; conditions: 100 µg/8 mm disc, triplicate, mean ± SD
# [8] = system: Influenza A/H1N1 A/Ned/378/05; test: CPE reduction assay in MDCK cells; format: cell-based; conditions: Influenza A virus
# [9] = system: Yellow Fever virus; test: microbe, parasite or virus in culture; format: cell-based; conditions: Yellow fever virus, Vero, read-out: Antiviral EC50, Yellow Fever virus
# [10] = system: Adeno virus-2; test: CPE reduction assay in HEL cells; format: cell-based; conditions: read-out: Antiviral EC50, Adeno virus-2
# [11] = system: Escherichia coli (ATCC 8739); test: MIC, broth microdilution; format: cell-based; conditions: ATCC8739, read-out: Minimum inhibitory concentration (MIC), EC
# Method in brief: as §1
# [12] = system: Aspergillus fumigatus (NCIM 2081); test: Agar disk diffusion, inhibition zone; format: cell-based; conditions: 100 µg/8 mm disc, triplicate, mean ± SD
# [13] = system: Candida albicans (NCIM 2087); test: MIC, broth microdilution; format: cell-based; conditions: NCIM2087, read-out: Minimum inhibitory concentration (MIC), CA
# Method in brief: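 CLSI broth microdilution in Sabouraud liquid medium, with test compound two-fold serially diluted from 512 to 0.25. Fungal broth culture grown 24 h at 35 °C to 0.5 McFarland turbidity, then adjusted with sterile solution to a final […] inoculum. MIC expressed in µg/mL.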
# [14] = system: Cryptococcus neoformans (ATCC 9011); test: MIC, broth microdilution; format: cell-based; conditions: ATCC9011, read-out: Minimum inhibitory concentration (MIC), CN
# Method in brief: (§3)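 Antifungal MICs by CLSI broth microdilution in Sabouraud liquid medium. Test compounds and standard drugs are serially diluted two-fold from 512 to 0.25. The fungal broth culture is grown 24 h at 35 °C to a 0.5 McFarland turbidity, then adjusted with sterile solution to the final inoculum.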
# [15] = system: Escherichia coli (ATCC 8739); test: Agar disk diffusion, inhibition zone; format: cell-based; conditions: 100 µg/8 mm disc, triplicate, mean ± SD
# Method in brief: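 Agar disk diffusion on Mueller-Hinton agar plates seeded with a standard bacterial suspension. Test compound stock in DMSO, diluted with distilled water; 8 mm sterile filter-paper discs soaked in the solution. Ampicillin was the reference. Plates incubated at 35 °C for 24 h, in triplicate. Read-out is the average inhibition-zone diameter (mm) around each disc.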
# [16] = system: Klebsiella aerogenes (NCIM-2098); test: Agar disk diffusion, inhibition zone; format: cell-based; conditions: 100 µg/8 mm disc, triplicate, mean ± SD
# [17] = system: Coxsackie virus B4; test: CPE reduction assay in Vero cells; format: cell-based; conditions: Enterovirus B, read-out: Antiviral EC50, Coxsackie virus B4
# [18] = system: Vero cells; conditions: Vero cell cultures; microscopically detectable alteration of normal cell morphology
# [19] = system: Candida albicans (NCIM 2087); test: Agar disk diffusion, inhibition zone; format: cell-based; conditions: 100 µg/8 mm disc, triplicate, mean ± SD
# [20] = system: Aspergillus fumigatus (NCIM 2081); test: MIC, broth microdilution; format: cell-based; conditions: NCIM2081, read-out: Minimum inhibitory concentration (MIC), AF
# Method in brief: as §3
# [21] = system: Influenza B B/Ned/537/05; test: CPE reduction assay in MDCK cells; format: cell-based; conditions: Influenza B virus, read-out: Antiviral EC50, Influenza B B/Ned/537/05, MTS
# [22] = system: Vaccinia virus; test: microbe, parasite or virus in culture; format: cell-based; conditions: Orthopoxvirus vaccinia, HEL, read-out: Antiviral EC50, Vaccinia virus
# [23] = system: Human Coronavirus (229E); test: CPE reduction assay in HEL cells; format: cell-based; conditions: read-out: Antiviral EC50, Human Coronavirus (229E)
# [24] = system: Sindbis virus; test: CPE reduction assay in Vero cells; format: cell-based; conditions: read-out: Antiviral EC50, Sindbis virus
# [25] = system: Streptococcus pneumonia (ATCC 49619); test: Agar disk diffusion, inhibition zone; format: cell-based; conditions: 100 µg/8 mm disc, triplicate, mean ± SD
# [26] = system: Aspergillus niger (NCIM 2191); test: Agar disk diffusion, inhibition zone; format: cell-based; conditions: 100 µg/8 mm disc, triplicate, mean ± SD
# Method in brief: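 For the fungal strain, discs soaked in test compound solution (DMSO stock diluted with distilled water) sat on seeded Mueller-Hinton agar. Clotrimazole was the reference. Incubation ran 48 h at 35 °C, in triplicate. Zone of growth inhibition recorded in mm as the mean diameter around each disc.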
# [27] = system: Pseudomonas aeruginosa (MCCB 0035); test: Agar disk diffusion, inhibition zone; format: cell-based; conditions: 100 µg/8 mm disc, triplicate, mean ± SD
# [28] = system: Bacillus cereus (NCIM-2458); test: MIC, broth microdilution; format: cell-based; conditions: NCIM2458, read-out: Minimum inhibitory concentration (MIC), BC
# Method in brief: as §1
# [29] = system: Aspergillus niger (NCIM 2191); test: MIC, broth microdilution; format: cell-based; conditions: NCIM2191, read-out: Minimum inhibitory concentration (MIC), AN
# Method in brief: as §3
# [30] = system: Salmonella typhimurium (NCIM-2501); test: Agar disk diffusion, inhibition zone; format: cell-based; conditions: 100 µg/8 mm disc, triplicate, mean ± SD
# [31] = system: Bacillus cereus (NCIM-2458); test: Agar disk diffusion, inhibition zone; format: cell-based; conditions: 100 µg/8 mm disc, triplicate, mean ± SD
# [32] = system: Reovirus-1; test: CPE reduction assay in Vero cells; format: cell-based; conditions: read-out: Antiviral EC50, Reovirus-1
# [33] = system: Influenza A/H3N2 A/HK/7/87; test: CPE reduction assay in MDCK cells; format: cell-based; conditions: Influenza A virus
# [34] = system: Human embryonic lung (HEL) cells; conditions: HEL cell cultures; microscopically detectable alteration of normal cell morphology
# [35] = system: MT4 cells; conditions: MT4 cell cultures; colorimetric MTT cell viability assay
# [36] = system: Klebsiella aerogenes (NCIM-2098); test: MIC, broth microdilution; format: cell-based; conditions: NCIM2098, read-out: Minimum inhibitory concentration (MIC), KA
# Method in brief: as §2
compound,measurement,setting,value
"Cc1ccc(S(=O)(=O)N2C(=O)CSC2c2ccc(C(C)C)cc2)cc1 (centres unmarked) [5n, 3-[(4-Methylphenyl)sulfonyl]-2-[4-(propan-2-yl)phenyl]-1,3-thiazolidin-4-one]",MIC,[1],> 256 µg/mL
same,"Cytotoxicity, Minimum cytotoxic conc.",[2],>100 µM
same,"Diameter of growth inhibition zone, CN",[3],5 ± 0.3 mm
same,EC50,[4],> 100000 nM
same,EC50,[5],> 100 µM
same,MIC,[6],> 256 µg/mL
same,"Diameter of growth inhibition zone, LC",[7],07 ± 0.30 mm
same,EC50,"[8]; read-out: Antiviral EC50, Influenza A/H1N1 A/Ned/378/05, MTS",> 100 µM
same,EC50,"[8]; read-out: Antiviral EC50, Influenza A/H1N1 A/Ned/378/05, visual CPE score",> 100 µM
same,EC50,[9],> 100 µM
same,EC50,[10],> 100 µM
same,MIC,[11],> 256 µg/mL
same,"Diameter of growth inhibition zone, AF",[12],9.5 ± 0.9 mm
same,MIC,[13],> 256 µg/mL
same,MIC,[14],> 512 µg/mL
same,"Diameter of growth inhibition zone, EC",[15],08 ± 0.65 mm
same,"Diameter of growth inhibition zone, KA",[16],07 ± 0.7 mm
same,EC50,[17],> 100 µM
same,Minimum cytotoxic conc.,[18],>100 µM
same,"Diameter of growth inhibition zone, CA",[19],9 ± 1.5 mm
same,MIC,[20],> 512 µg/mL
same,EC50,[21],> 100 µM
same,EC50,[22],> 100 µM
same,EC50,[23],> 100 µM
same,EC50,[24],> 100 µM
same,"Diameter of growth inhibition zone, SP",[25],07 ± 0.6 mm
same,"Diameter of growth inhibition zone, AN",[26],10 ± 1.2 mm
same,"Diameter of growth inhibition zone, PA",[27],8.5 ± 1.5 mm
same,MIC,[28],> 256 µg/mL
same,MIC,[29],> 256 µg/mL
same,"Diameter of growth inhibition zone, ST",[30],07 ± 1.5 mm
same,"Diameter of growth inhibition zone, BC",[31],07 ± 0.1 mm
same,EC50,[32],> 100 µM
same,EC50,"[33]; read-out: Antiviral EC50, Influenza A/H3N2 A/HK/7/87, MTS",> 100 µM
same,EC50,"[33]; read-out: Antiviral EC50, Influenza A/H3N2 A/HK/7/87, visual CPE score",> 100 µM
same,Minimum cytotoxic conc.,[34],>100 µM
same,Minimum cytotoxic conc.,[35],>125 µM
same,MIC,[36],> 256 µg/mL
"COc1c(C)c2c(c(O)c1C/C=C(\C)CCC(=O)O)C(=O)OC2 [Mycophenolic acid, mycophenolic acid, reference compound]",EC50,[4],1400 nM
same,EC50,[5],0.4 µM
same,EC50,[9],0.8 µM
same,EC50,[17],> 100 µM
same,Minimum cytotoxic conc.,[18],>100 µM
same,EC50,[24],11.7 µM
same,EC50,[32],0.4 µM
"NC(=O)c1ncn([C@@H]2O[C@H](CO)[C@@H](O)[C@H]2O)n1 [Ribavirin, reference compound]","Cytotoxicity, Minimum cytotoxic conc.",[2],≥100 µM
same,EC50,[5],112 µM
same,EC50,[9],> 250 µM
same,EC50,[17],> 250 µM
same,Minimum cytotoxic conc.,[18],>250 µM
same,EC50,[23],> 250 µM
same,EC50,[24],> 250 µM
same,EC50,[32],> 250 µM
